# Data reported in ChEMBL document CHEMBL1165943, “Design and synthesis of new anticancer pyrimidines with multiple-kinase inhibitory effect” (Bioorg Med Chem, 2010).
# Assays:
# [1] = tested on: ACHN; test: Growth inhibition of human ACHN cells after 48 hrs by sulforhodamine B assay; format: functional, cell-based
# In short: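 Five-dose SRB assay. Cells in RPMI 1640 with 5% FBS and 2 mM L-glutamine were seeded at 5,000–40,000 cells/well, with a TCA-fixed time-zero plate (Tz) taken at 24 h. Compound stocks were in DMSO, serially diluted 10-fold or ½-log to five concentrations, and incubated 48 h at 37 °C. Plates were stained with SRB and read at 515 nm. IC₅₀ was taken where [(Ti−Tz)/(C−Tz)]×100 = 50.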
# [2] = Growth inhibition of human Hs 578T cells after 48 hrs by sulforhodamine B assay; format: functional, cell-based; details: for CC50: read-out: LC50 (the source's name)
# In short: (§1)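 Cells grown in RPMI 1640 with 5% FBS and 2 mM L-glutamine, seeded at 5,000–40,000 cells/well according to doubling time. After 24 h, time-zero plates are TCA-fixed. Five concentrations (10-fold or ½log dilutions, DMSO stocks) are applied for 48 h at 37 °C, 5% CO₂. Cells are TCA-fixed, SRB-stained and read at 515 nm. IC₅₀ is taken from [(Ti−Tz)/(C−Tz)]×100 = 50.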
# [3] = tested on: HL-60(TB); test: Cytotoxicity against human HL-60(TB) cells assessed as cell growth at 0.001 uM after 48 hrs by sulforhodamine B assay; format: functional; details: HL-60, 48 h, read-out: Activity
# In short: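 Five-concentration HL-60(TB) test in RPMI 1640 with 5% FBS and 2 mM L-glutamine. Cells are plated at 5,000–40,000/well and a TCA-fixed time-zero plate is read at drug addition after 24 h. Drug is dissolved in DMSO and given as five 10-fold or ½log dilutions for 48 h at 37 °C, 5% CO2. Settled cells are fixed with TCA, stained with SRB and read at 515 nm.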
# [4] = tested on: SNB-75; test: Cytotoxicity against human SNB75 cells assessed as cell growth at 100 nM after 48 hrs by sulforhodamine B assay; format: functional; details: SNB-75, 48 h, read-out: Activity
# [5] = tested on: LOX IMVI; test: Cytotoxicity against human LOXIMVI cells assessed as cell growth at 100 nM after 48 hrs by sulforhodamine B assay; format: functional; details: read-out: Activity
# [6] = tested on: UACC-62; test: Cytotoxicity against human UACC62 cells assessed as cell growth at 100 nM after 48 hrs by sulforhodamine B assay; format: functional; details: UACC-62, 48 h, read-out: Activity
# [7] = tested on: Malme-3M; test: Cytotoxicity against human MALME-3M cells assessed as cell growth at 10 uM after 48 hrs by sulforhodamine B assay; format: functional; details: read-out: Activity
# [8] = tested on: EKVX; test: Cytotoxicity against human EKVX cells assessed as cell growth at 0.01 uM after 48 hrs by sulforhodamine B assay; format: functional; details: read-out: Activity
# [9] = tested on: KM12; test: Cytotoxicity against human KM12 cells assessed as cell growth at 0.01 uM after 48 hrs by sulforhodamine B assay; format: functional; details: KM12, 48 h, read-out: Activity
# [10] = tested on: U-251; test: Cytotoxicity against human U251 cells assessed as cell growth at 0.01 uM after 48 hrs by sulforhodamine B assay; format: functional; details: U-251, 48 h, read-out: Activity
# [11] = tested on: DU-145; test: Cytotoxicity against human DU145 cells assessed as cell growth at 100 nM after 48 hrs by sulforhodamine B assay; format: functional; details: DU-145, 48 h, read-out: Activity
# [12] = tested on: SK-MEL-5; test: Cytotoxicity against human SK-MEL-5 cells assessed as cell growth at 10 uM after 48 hrs by sulforhodamine B assay; format: functional; details: SK-MEL-5, 48 h, read-out: Activity
# [13] = tested on: UACC-257; test: Cytotoxicity against human UACC257 cells assessed as cell growth at 10 uM after 48 hrs by sulforhodamine B assay; format: functional; details: UACC-257, 48 h, read-out: Activity
# [14] = tested on: OVCAR-5; test: Cytotoxicity against human OVCAR5 cells assessed as cell growth at 10 uM after 48 hrs by sulforhodamine B assay; format: functional; details: OVCAR-5, 48 h, read-out: Activity
# [15] = tested on: NCI/ADR-RES; test: Cytotoxicity against human NCI/ADR-RES cells assessed as cell growth at 10 uM after 48 hrs by sulforhodamine B assay; format: functional; details: read-out: Activity
# [16] = tested on: MOLT-4; test: Cytotoxicity against human MOLT4 cells assessed as cell growth at 1 uM after 48 hrs by sulforhodamine B assay; format: functional; details: MOLT-4, 48 h, read-out: Activity
# [17] = tested on: NCI-H322M; test: Cytotoxicity against human NCI-H322M cells assessed as cell growth at 1 uM after 48 hrs by sulforhodamine B assay; format: functional; details: read-out: Activity
# [18] = tested on: HT-29; test: Cytotoxicity against human HT-29 cells assessed as cell growth at 1 uM after 48 hrs by sulforhodamine B assay; format: functional; details: HT-29, 48 h, read-out: Activity
# [19] = tested on: SNB-19; test: Cytotoxicity against human SNB19 cells assessed as cell growth at 1 uM after 48 hrs by sulforhodamine B assay; format: functional; details: SNB-19, 48 h, read-out: Activity
# [20] = tested on: SNB-75; test: Cytotoxicity against human SNB75 cells assessed as cell growth at 1 uM after 48 hrs by sulforhodamine B assay; format: functional; details: SNB-75, 48 h, read-out: Activity
# [21] = tested on: OVCAR-4; test: Cytotoxicity against human OVCAR4 cells assessed as cell growth at 0.01 uM after 48 hrs by sulforhodamine B assay; format: functional; details: OVCAR-4, 48 h, read-out: Activity
# [22] = tested on: OVCAR-3; test: Cytotoxicity against human OVCAR-3 cells assessed as cell growth at 1 uM after 48 hrs by sulforhodamine B assay; format: functional; details: OVCAR-3, 48 h, read-out: Activity
# [23] = tested on: SK-OV-3; test: Cytotoxicity against human SKOV3 cells assessed as cell growth at 1 uM after 48 hrs by sulforhodamine B assay; format: functional; details: SK-OV-3, 48 h, read-out: Activity
# [24] = tested on: 786-0; test: Cytotoxicity against human 786-0 cells assessed as cell growth at 1 uM after 48 hrs by sulforhodamine B assay; format: functional; details: 786-0, 48 h, read-out: Activity
# In short: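 Cells grown in RPMI 1640 with 5% FBS and 2 mM L-glutamine, seeded at 5,000–40,000 cells/well by doubling time. Time-zero plates TCA-fixed after 24 h. Five concentrations (10-fold or half-log dilutions from DMSO stock) added; 48 h at 37 °C, 5% CO2. Cold TCA fixation (final 10%, 60 min, 4 °C), 0.4% SRB stain, dye solubilized in 10 mM trizma base, A515.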
# [25] = tested on: NCI-H23; test: Cytotoxicity against human NCI-H23 cells assessed as cell growth at 10 uM after 48 hrs by sulforhodamine B assay; format: functional; details: NCI-H23, 48 h, read-out: Activity
# [26] = tested on: NCI-H23; test: Growth inhibition of human NCI-H23 cells after 48 hrs by sulforhodamine B assay; format: functional, cell-based; details: NCI-H23, 48 h; for CC50: read-out: LC50 (the source's name); in short: as §1
# [27] = tested on: U-251; test: Growth inhibition of human U251 cells after 48 hrs by sulforhodamine B assay; format: functional, cell-based; details: for CC50: read-out: LC50 (the source's name); in short: as §1
Structure (SMILES),GI50 [1],IC50 [1],LC50 (50% lethal concentration) [1],TGI [1],GI50 [2],IC50 [2],TGI [2],CC50 [2],growth at 0.001 µM [3],growth at 0.1 µM [4],growth at 0.1 µM [5],growth at 0.1 µM [6],growth at 10 µM [7],growth at 0.01 µM [8],growth at 0.01 µM [9],growth at 0.01 µM [10],growth at 0.1 µM [11],growth at 10 µM [12],growth at 10 µM [13],growth at 10 µM [14],other results
CC(=O)c1ccccc1-c1ccc(-c2ccnc(NC(=O)Nc3cc(N4CCOCC4)cc(C(F)(F)F)c3)n2)cn1,> 100 µM,6.89 µM,> 100 µM,> 100 µM,> 100 µM,2.87 µM,> 100 µM,> 100 µM,92%,89%,90%,90%,61%,94%,98%,98%,77%,68%,92%,118%,"growth at 10 µM [15]: 69%; growth at 1 µM [16]: 86%; growth at 1 µM [17]: 88%; growth at 1 µM [18]: 76%; growth at 1 µM [19]: 85%; growth at 1 µM [20]: 36%; growth at 0.01 µM [21]: 108%; growth at 1 µM [22]: 70%; growth at 1 µM [23]: 48%; growth at 1 µM [24]: 55%; growth at 10 µM [25]: 60%; GI50 [26]: 2.95 µM; IC50 [26]: > 100 µM; TGI [26]: > 100 µM; CC50 [26]: > 100 µM; TGI [27]: > 100 µM; GI50 ([27]; Homo sapiens, U-251, 48 h): 5.36 µM; IC50 ([27]; Homo sapiens, U-251, 48 h): 34.9 µM; CC50 ([27]; Homo sapiens, U-251, 48 h): > 100 µM"
CC(=O)Nc1cccc(-c2ccc(-c3ccnc(NC(=O)Nc4cc(C(F)(F)F)cc(C(F)(F)F)c4)n3)cn2)c1.Cl,3.83 µM,3.83 µM,47.1 µM,15.5 µM,7.52 µM,7.52 µM,> 100 µM,> 100 µM,95%,67%,81%,82%,-49%,79%,99%,90%,102%,100%,-89%,-96%,"growth at 10 µM [15]: 8%; growth at 1 µM [16]: 4%; growth at 1 µM [17]: 12%; growth at 1 µM [18]: -6%; growth at 1 µM [19]: 29%; growth at 1 µM [20]: 54%; growth at 0.01 µM [21]: 78%; growth at 1 µM [22]: -52%; growth at 1 µM [23]: 65%; growth at 1 µM [24]: 25%; growth at 10 µM [25]: -69%; GI50 [26]: 2.24 µM; IC50 [26]: 2.24 µM; TGI [26]: 6.94 µM; CC50 [26]: 43.8 µM; GI50 ([27]; Homo sapiens, U-251, 48 h): 2 µM; IC50 ([27]; Homo sapiens, U-251, 48 h): 2 µM; TGI ([27]; Homo sapiens, U-251, 48 h): 5.32 µM; CC50 ([27]; Homo sapiens, U-251, 48 h): 18.9 µM"
